The values that follow come from ChEMBL document CHEMBL1129356, “Novel 3,7-diheterabicyclo[3.3.1]nonanes that possess predominant class III antiarrhythmic activity in 1-4 day post infarction dog models: X-ray diffraction analysis of 3-[4-(1H-imidazol-1-yl)benzoyl]-7-isopropyl-3,7-diazabicyclo[3.3.1]nona ne dihydroperchlorate” (1996).

Experiment [1] concerns Canis familiaris. Briefly: Antiarrhythmic property His-Purkinje conduction time(drug free) is compared to lidocaine(2) using doses(3 and 6 mg/kg) measures. It counts as functional, Canis lupus familiaris, His-Purkinje system. The gist of the method: (§1)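 Mongrel dogs (~12–25 kg), 1–4 days after coronary occlusion leaving a surviving epicardial rim, anesthetized with sodium pentobarbital (~30 mg/kg). 12-lead ECG monitored throughout. Agent given iv at 3 and 6 mg/kg. Parameters recorded before (drug free) and after dosing. Programmed electrical stimulation tested SVT inducibility (≥250 beats/min, ≥30 s) at baseline, ~2–5 min after each dose, and at 30 min.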

The test system of experiment [2] is Canis familiaris. The experiment in a line: Antiarrhythmic property Heart rate (drug free) is compared to Lidocaine using doses (3 and 6 mg/kg). The experiment is classed as functional, Canis lupus familiaris. The procedure, abridged:
as §1

For experiment [3], the system named is Canis familiaris. Briefly: Antiarrhythmic property His-Purkinje conduction time(post drug) is compared to lidocaine(2) using doses(3 and 6 mg/kg) measures. It counts as functional, Canis lupus familiaris, His-Purkinje system. The gist of the method: as §1
The test system of experiment [4] is Canis familiaris. Briefly: (§2) Antiarrhythmic property Nonsustained ventricular tachycardia is compared to lidocaine(2) using dose of (3 and 6 mg/kg). The experiment is classed as functional, Canis lupus familiaris, Heart. The gist of the method: as §1
Experiment [5] concerns Canis familiaris. Briefly: Antiarrhythmic property Mean blood pressure(post drug) is compared to Lidocaine using doses(3 and 6 mg/kg). The experiment is classed as functional, Canis lupus familiaris. The gist of the method: as §1
In experiment [6] the test system is Canis familiaris. Briefly: Antiarrhythmic property Heart rate (post drug) is compared to Lidocaine using doses(3 and 6 mg/kg). system. The experiment is classed as functional, Canis lupus familiaris. The gist of the method: as §1
The subject of experiment [7] is Canis familiaris. Briefly: Antiarrhythmic property Mean blood pressure (drug free) is compared to Lidocaine using doses(3 and 6 mg/kg). It counts as functional, Canis lupus familiaris. The procedure, abridged: as §1
Experiment [8] relates to Canis familiaris. Briefly: Tested for antiarrhythmic property by measuring ability to decrease Mean blood pressure(post drug) is compared to Lidocaine using doses(3 and 6 mg/kg). The experiment is classed as functional, Canis lupus familiaris. The gist of the method:
(§3)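 Mongrel dogs (about 12–25 kg), 1–4 days after coronary occlusion infarction, under sodium pentobarbital (~30 mg/kg) with 12-lead ECG monitoring. Agents and lidocaine were given iv at 3 and 6 mg/kg. Programmed ventricular stimulation was applied at baseline, about 2–5 min after each dose, and at 30 min. SVT was defined as ≥250 beats/min lasting ≥30 s. Pre means drug-free; post means after dosing.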

Experiment [9] relates to Canis familiaris. Briefly: Tested for antiarrhythmic property by measuring ability to decrease heart rate(post drug) is compared to Lidocaine using doses(3 and 6 mg/kg). It counts as functional, Canis lupus familiaris. The gist of the method: as §3
Experiment [10] deals with Canis familiaris. The experiment in a line: Antiarrhythmic properties are compared to lidocaine(2) using doses(3 and 6 mg/kg). Time required for the ventricular myocardium to undergo depolarization and repolarization ((post drug). The experiment is classed as functional, Canis lupus familiaris. The gist of the method:
as §3

Experiment [11] deals with Canis familiaris. Briefly: Tested for antiarrhythmic property by measuring ability to decrease Mean blood pressure (drug free) is compared to Lidocaine using doses(3 and 6 mg/kg). It counts as functional, Canis lupus familiaris. The gist of the method: as §3
The test system of experiment [12] is Canis familiaris. Briefly: Tested for antiarrhythmic property by measuring ability to decrease heart rate(drug free) is compared to Lidocaine using doses (3 and 6 mg/kg). It counts as functional, Canis lupus familiaris. The gist of the method:
as §3

Experiment [13] deals with Canis familiaris. Briefly: (§4) Antiarrhythmic property ventricular effective refractory period(drug free) is compared to lidocaine(2) using doses(3 and 6 mg/kg). It counts as functional, Canis lupus familiaris, Heart. The procedure, abridged:
as §3

The test system of experiment [14] is Canis familiaris. Briefly: Antiarrhythmic property ventricular effective refractory period(post drug) is compared to lidocaine(2) using doses(3 and 6 mg/kg). The experiment is classed as functional, Canis lupus familiaris, Heart. The gist of the method: as §3
Experiment [15] has as its system Canis familiaris. The experiment in a line: Antiarrhythmic properties are compared to lidocaine(2) using doses(3 and 6 mg/kg). Time required for the ventricular myocardium to undergo depolarization and repolarization (drug free). It counts as functional, Canis lupus familiaris. The procedure, abridged: as §3
The subject of experiment [16] is Canis familiaris. Briefly: (§5) Antiarrhythmic property His-Purkinje conduction time(post drug) is compared to lidocaine(2) using doses(3 and 6 mg/kg). The experiment is classed as functional, Canis lupus familiaris, His-Purkinje system. The procedure, abridged: as §3
In experiment [17] the test system is Canis familiaris. The description is as §5. It counts as functional, Canis lupus familiaris, His-Purkinje system. The gist of the method: as §3
This is another data set of the same source.

Experiment [18] concerns Canis familiaris. The experiment in a line: (§6) Antiarrhythmic property Nonsustained ventricular tachycardia is compared to lidocaine(2) using doses(3 and 6 mg/kg). The experiment is classed as functional, Canis lupus familiaris, Heart. The procedure, abridged:
as §3

For experiment [19], the system named is Canis familiaris. Described as §2. It counts as functional, Canis lupus familiaris, Heart. The gist of the method: as §3
This is another data set of the same source.

The subject of experiment [20] is Canis familiaris. Briefly: Tested for antiarrhythmic property by measuring ability to decrease heart rate (post drug) is compared to Lidocaine using doses (3 and 6 mg/kg). It counts as functional, Canis lupus familiaris. The procedure, abridged:
as §3

Experiment [21] relates to Canis familiaris. The experiment in a line: Tested for antiarrhythmic property by measuring ability to decrease heart rate (drug free) is compared to Lidocaine using doses (3 and 6 mg/kg). It counts as functional, Canis lupus familiaris. The procedure, abridged: as §3
The test system of experiment [22] is Canis familiaris. The experiment in a line: Antiarrhythmic properties are compared to lidocaine(2) using doses(3 and 6 mg/kg) measures His-Purkinje conduction time(drug free). It counts as functional, Canis lupus familiaris, His-Purkinje system. The procedure, abridged:
as §1

The subject of experiment [23] is Canis familiaris. The experiment is described as §6. It counts as functional, Canis lupus familiaris, Heart. The procedure, abridged: as §1
This is another data set of the same source.

Experiment [24] concerns Canis familiaris. The experiment is described as §4. The experiment is classed as functional, Canis lupus familiaris, Heart. The gist of the method:
as §1
This is another data set of the same source.

For `Cl.c1ccc(CN2CC3CSCC(C3)C2)cc1`, the HV interval in experiment [1] stood at 30 ms; in [3] it was 35 ms. Also, the figures for the HR in [2] and in experiment [6] were 162 beats min-1 and 165 beats min-1, respectively. Besides, in experiment [4], the NSVT came to 3 mg/kg. In addition, the MBP in [5] is recorded as 105 mmHg; in experiment [7], 99 mmHg.

For `c1ccc(CN2CC3CC(C2)CN(CC2CC2)C3)cc1`, the figures for the MBP in experiment [8] and in experiment [11] were 37 mmHg and 130 mmHg, respectively. For the same molecule, the HR in experiment [9] worked out at 110 beats min-1; in [12], 130 beats min-1. In addition, the QT in [10] was 260 ms; in experiment [15], 220 ms. Moreover, the VERP in experiment [13] came out at 160 ms; in experiment [14], 230 ms. Moreover, the HV interval in experiment [16] and in experiment [17] was 50 ms in each case. In addition, the NSVT in experiment [18] stood at 3 mg/kg.

On to `CC(C)N1CC2CC(CN(C(=O)c3ccc(NS(C)(=O)=O)cc3)C2)C1`, for which the MBP in experiment [8] turned out to be 50 mmHg; in experiment [11], 70 mmHg. This molecule also came in with an NSVT in [19] of 6 mg/kg. The HR in experiment [20] and in experiment [21] was 150 beats min-1 in each case.

For the molecule `c1ccc(CN2CC3CSCC(C3)C2)cc1`, the HR in experiment [2] and in [6] was 162 beats min-1 each time. The MBP in [5] is on record as 120 mmHg; in experiment [7], 98 mmHg. For the same molecule, the HV interval in [22] is reported as 30 ms; in experiment [17] it was 40 ms. This molecule also came in with an NSVT in experiment [23] of 3 mg/kg. Moreover, the VERP is given as 163 ms in experiment [23] and 142 ms in [24].
